This is an account of results in ChEMBL document CHEMBL1811843, “Analogue-based design, synthesis and molecular docking analysis of 2,3-diaryl quinazolinones as non-ulcerogenic anti-inflammatory agents” (Bioorg Med Chem, 2011).

Data set [1] deals with Rattus norvegicus. Nature of the data set: Antiinflammatory activity in rat assessed as inhibition of carrageenan-induced paw edema at 50 mg/kg, po measured after 180 min by Plethysmograph. The format is functional. As to conditions: 3 h. Put shortly: (§1)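 Rats randomly grouped, six per group, housed at 25 °C with a 12 h light/dark cycle and acclimatized one week. Test compounds given orally at 50 mg/kg with CMC-Na as vehicle, and indomethacin 10 mg/kg as standard. Edema induced by 0.1 ml carrageenan solution injected into the hind paw. Paw volume measured by mercury-displacement plethysmograph before and 90, 180, 270 and 360 min after injection. % edema inhibition calculated from test and control paw volumes before and after carrageenan. Results given as mean ± SEM.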
(In the carrageenan paw model, swelling and tenderness develop within hours.)

Data set [2] concerns the target T1, Prostaglandin G/H synthase 1 (Ovis aries) (UniProt P05979).
T1 sequence (whole entry): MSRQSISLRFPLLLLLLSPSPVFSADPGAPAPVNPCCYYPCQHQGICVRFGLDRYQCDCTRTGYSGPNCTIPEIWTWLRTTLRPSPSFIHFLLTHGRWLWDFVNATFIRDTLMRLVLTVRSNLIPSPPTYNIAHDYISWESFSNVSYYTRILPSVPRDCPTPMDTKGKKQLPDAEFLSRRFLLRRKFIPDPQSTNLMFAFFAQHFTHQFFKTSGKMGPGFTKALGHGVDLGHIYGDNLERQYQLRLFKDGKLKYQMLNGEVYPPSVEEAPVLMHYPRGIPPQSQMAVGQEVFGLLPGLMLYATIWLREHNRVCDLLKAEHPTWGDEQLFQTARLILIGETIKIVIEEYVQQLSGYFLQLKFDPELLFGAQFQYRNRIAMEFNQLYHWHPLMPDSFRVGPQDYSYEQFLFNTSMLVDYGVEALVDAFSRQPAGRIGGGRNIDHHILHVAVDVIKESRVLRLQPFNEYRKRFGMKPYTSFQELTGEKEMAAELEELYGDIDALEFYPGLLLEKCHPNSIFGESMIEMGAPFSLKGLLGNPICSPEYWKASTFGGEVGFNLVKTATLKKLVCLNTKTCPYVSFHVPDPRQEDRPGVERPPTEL
Put plainly: Inhibition of sheep COX-1 at 20 uM by cayman colorimetric assay. Put shortly: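 Ovine COX-1 activity measured with a commercial ovine COX-1/COX-2 inhibitor screening kit, with calculations done per the kit guidelines. Each value is the mean of two determinations.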

In data set [3] the test system is Rattus norvegicus. Nature of the data set: Antiinflammatory activity in rat assessed as inhibition of carrageenan-induced paw edema at 50 mg/kg, po measured after 270 min by Plethysmograph. The class given is functional. As to conditions: 4.5 h. Put shortly:
as §1

Data set [4] has as its system Rattus norvegicus. Nature of the data set: Antiinflammatory activity in rat assessed as inhibition of carrageenan-induced paw edema at 50 mg/kg, po measured after 360 min by Plethysmograph. The format is functional. As to conditions: 6 h. Put shortly: as §1
The species entered for data set [5] is Ovis aries. Nature of the data set: Selectivity ratio of inhibition for sheep COX-1 to inhibition for sheep COX-2 at 20 uM.
The test system of data set [6] is Rattus norvegicus. Nature of the data set: Antiinflammatory activity in rat assessed as inhibition of carrageenan-induced paw edema at 50 mg/kg, po measured after 90 min by Plethysmograph. As to conditions: 1.5 h. The class given is functional. The procedure, abridged:
as §1

Data set [7] has as its system Rattus norvegicus. Nature of the data set: Toxicity in albino Wistar rat assessed as ulcerogenic activity measuring gastric ulcer lesion index at 100 mg/kg, po once daily for four consecutive days. The class given is organism-based, Stomach. More on the design: dose 100 mg/kg, route oral. Particulars: in vivo. The procedure, abridged:
(§2)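 Wistar albino rats (150–200 g, either sex, fasted) were randomized into groups of 10 and dosed orally once daily for four days alongside a vehicle control group. Rats were killed under deep ether anaesthesia and stomachs removed, opened along the greater curvature, and examined under a dissecting microscope for lesions or bleeding. Ulcer lesion index is given in cm.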

The species entered for data set [8] is Rattus norvegicus. Put plainly: animal or person. As to conditions: po, 3 h, read-out: INH.
The species named for data set [9] is Rattus norvegicus. Nature of the data set: animal or person. Particulars: po, 1.5 h, read-out: INH.
Data set [10] has as its system Rattus norvegicus. Nature of the data set: Toxicity in albino Wistar rat assessed as ulcerogenic activity measuring gastric ulcer lesion index at 50 mg/kg, po once daily for four consecutive days. The format is organism-based, Stomach. Details: dose 50 mg/kg, route oral. As to conditions: in vivo. Put shortly: as §2
In data set [11] the test system is Rattus norvegicus. Put plainly: Toxicity in albino Wistar rat assessed as ulcerogenic activity measuring gastric ulcer lesion index at 10 mg/kg, po once daily for four consecutive days. The format is organism-based, Stomach. Details: dose 10 mg/kg, route oral. As to conditions: in vivo. Put shortly:
as §2

The species named for data set [12] is Rattus norvegicus. Nature of the data set: animal or person. Particulars: po, 4.5 h, read-out: INH.
The species named for data set [13] is Rattus norvegicus. Nature of the data set: animal or person. Particulars: po, 6 h, read-out: INH.

Take `COc1ccc(-c2nc3cc(Cl)ccc3c(=O)n2-c2ccc(S(C)(=O)=O)cc2)cc1`: the inhibition in vivo at 50 mg/kg came to 38% in data set [1], 41% in [3], 43% in data set [4] and 37% in data set [6]. Further, the inhibition in data set [2] worked out at 12%. In addition, in [5], the Selectivity ratio was 0.167.
In the case of `CS(=O)(=O)c1ccc(-n2c(-c3ccccc3)nc3ccc(Br)cc3c2=O)cc1`, the Activity in data set [7] amounted to 0 cm. In addition, the inhibition in vivo at 50 mg/kg in [1] amounted to 40%; in data set [3], 44%; in [4], 49%; in data set [6] it was 38%. The molecule also registered an inhibition in data set [2] of 4%. The Selectivity ratio in [5] is 0.04.
Regarding `CS(=O)(=O)c1ccc(-n2c(-c3ccccc3)nc3ccccc3c2=O)cc1`, the inhibition in vivo at 50 mg/kg in data set [1] is 33%; in data set [3] it was 36%; in [4], 39%; in [6], 30%. The molecule also displayed an inhibition in [2] of 13%. Further, the Selectivity ratio in data set [5] was found to be 0.31.
On to `CS(=O)(=O)c1ccc(-n2c(-c3ccccc3)nc3cc(F)ccc3c2=O)cc1`, for which the inhibition in vivo at 50 mg/kg is 34% in data set [1], 39% in [3], 41% in data set [4] and 30% in [6]. Also, in [2], the inhibition turned out to be 15%. Further, the Selectivity ratio in data set [5] was 0.238.
`COc1ccc(-c2nc3cc(Cl)ccc3c(=O)n2-c2ccc(SC)cc2)cc1`: the inhibition in vivo at 50 mg/kg in data set [1] is 38%; in [3] it was 43%; in data set [4], 47%; in [6] it was 36%.
Consider `COc1ccc2c(c1)c(CC(=O)O)c(C)n2C(=O)c1ccc(Cl)cc1` [INDOMETHACIN], for which the inhibition in vivo at 10 mg/kg was 58% in data set [8], 41% in [9], 49% in [12] and 13% in [13]. The Activity was 11.48 cm in [10] and 1.42 cm in data set [11].
On to `COc1ccc(-c2nc3ccc(Br)cc3c(=O)n2-c2ccc(S(C)(=O)=O)cc2)cc1`, for which the inhibition in vivo at 50 mg/kg worked out at 41% in data set [1], 49% in data set [3], 54% in data set [4] and 39% in data set [6]. The same molecule showed an inhibition in data set [2] of 7%. Further, the Selectivity ratio in [5] turned out to be 0.106.
For the molecule `COc1ccc(-c2nc3ccc(Br)cc3c(=O)n2-c2ccc(SC)cc2)cc1`, the inhibition in vivo at 50 mg/kg came out at 35% in data set [1], 39% in data set [3], 42% in [4] and 32% in data set [6].
Consider `COc1ccc(-c2nc3ccccc3c(=O)n2-c2ccc(S(C)(=O)=O)cc2)cc1`, for which the inhibition in vivo at 50 mg/kg in [1] was 38%; in data set [3], 42%; in data set [4], 46%; in data set [6], 35%. Further, the inhibition in [2] is 24%. In addition, the Selectivity ratio in data set [5] stood at 0.471.
Turning to `CSc1ccc(-n2c(-c3ccccc3)nc3ccccc3c2=O)cc1`, the inhibition in vivo at 50 mg/kg amounted to 32% in data set [1], 34% in data set [3], 38% in data set [4] and 29% in data set [6]. In data set [2], the inhibition is 12%. In addition, in data set [5], the Selectivity ratio stood at 0.3.
Turning to `CS(=O)(=O)c1ccc(-n2c(-c3ccccc3)nc3cc(Cl)ccc3c2=O)cc1`, the Activity in data set [7] is 0 cm. Further, the inhibition in vivo at 50 mg/kg in [1] was found to be 37%; in [3], 42%; in [4], 45%; in [6] it was 32%. In [2], this molecule had an inhibition of 0%.
Regarding `COc1ccc(-c2nc3cc(F)ccc3c(=O)n2-c2ccc(S(C)(=O)=O)cc2)cc1`, the inhibition in vivo at 50 mg/kg worked out at 34% in [1], 36% in data set [3], 39% in [4] and 31% in data set [6]. In addition, the inhibition in data set [2] came out at 29%. Moreover, in data set [5], the Selectivity ratio came out at 0.453.
In the case of `COc1ccc(-c2nc3cc(F)ccc3c(=O)n2-c2ccc(SC)cc2)cc1`, the inhibition in vivo at 50 mg/kg in [1] came out at 34%; in data set [3], 37%; in [4], 40%; in [6], 31%.
On the same counts, the results for `CSc1ccc(-n2c(-c3ccccc3)nc3ccc(Br)cc3c2=O)cc1` are 33%, 35%, 39% and 30%.
Regarding `COc1ccc(-c2nc3ccccc3c(=O)n2-c2ccc(SC)cc2)cc1`, the inhibition in vivo at 50 mg/kg came out at 34% in data set [1], 38% in [3], 40% in [4] and 30% in data set [6]. In addition, the inhibition in data set [2] turned out to be 30%. Also, the Selectivity ratio in data set [5] was 0.536.
On to `CSc1ccc(-n2c(-c3ccccc3)nc3cc(F)ccc3c2=O)cc1`, for which the inhibition in vivo at 50 mg/kg in data set [1] was 36%; in [3], 39%; in data set [4] it was 40%; in data set [6], 29%.
The matching figures for `CSc1ccc(-n2c(-c3ccccc3)nc3cc(Cl)ccc3c2=O)cc1`: 32%, 34%, 39% and 31%.

Usually inhibition stands for the change of the read-out against control, counted positive when it falls. A high value points to a strong effect.
